Read-outs that look alike come from different tables or passages of the source. A value given as a limit tells only on which side of the number the result lay.

In series [1] the test system is three melanoma cell lines (B16-F1, A375, WM-164). Kind of series: SRB assay, average over melanoma cell lines and selectivity vs fibroblast. Conditions: for Antiproliferative activity on melanoma cell lines, in words: reference compounds, in vitro; for Ratio = (IC50 of fibroblast cell)/(the average IC50 of melanoma cell lines): selectivity, fold. The series is classed as cell-based, human, mouse.

Series [2] relates to NCI-60 human tumor cell lines. Briefly: NCI-60 human tumor cell line anticancer drug screen. The class given is cell-based.
In series [3] the test system is four prostate cancer cell lines (DU 145, PC-3, LNCaP, PPC-1). Kind of series: SRB assay, average over prostate cancer cell lines and selectivity vs RH7777. The series is classed as cell-based, human. To be noted: for Ratio = (IC50 of RH7777 cell)/(average IC50 of prostate cell lines): selectivity, fold. In outline:
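The control line was LPL receptor-negative RH7777 in DMEM/10% FBS. The prostate IC50s were averaged. Selectivity = IC50 in RH7777 divided by the average tumor-cell IC50.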
For orientation: In SRB staining, fixed cells bind dye roughly in proportion to their protein.

For series [4], the system named is A375 cells. Kind of series: Flow cytometric cell cycle analysis, A375. The series is classed as cell-based, human. Conditions: A375, tested 1, 5, 10, 20 μM, 48 h. A general note: A flow cytometer gives signals particle by particle.
For series [5], the system named is A375 melanoma tumors. Kind of series: A375 melanoma xenograft in athymic nude mice. The series is classed as in vivo.
For series [6], the system named is A375 cells. Kind of series: Melanoma colony-formation assay. The class given is cell-based, human. To be noted: 14 days. In outline: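 A375 cells were plated at colony-forming density (2000 per well) in DMEM with FBS and antibiotic-antimycotic at 37 °C, 5% CO2. Test compound was added at 2, […], with matching DMSO dilution as vehicle control. After 14 days' growth, colonies were stained with 0.1% […] for 30 min, rinsed and counted with an automated colony counter.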

The test system of series [7] is PPC-1 cells. Kind of series: SRB antiproliferative assay, PPC-1 prostate cancer cells. The class given is cell-based, human. To be noted: read-out: IC50 ± SEM PPC-1. Summed up:
(§1)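 Prostate cancer cells were grown in RPMI1640 with 10% FBS at 37 °C, 5% CO2. Cells were fixed with 10% TCA and stained with 0.4% SRB, and absorbance was read at 540 nm. IC50 came from nonlinear regression of % survival versus concentration.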

The test system of series [8] is LNCaP cells. Kind of series: Flow cytometric cell cycle analysis, LNCaP. The series is classed as cell-based, human. To be noted: tested 1, 5, 10, 20 μM, 48 h.
In series [9] the test system is LNCaP cells. Briefly: SRB antiproliferative assay, LNCaP prostate cancer cells. The class given is cell-based, human. Conditions: 96 h, read-out: IC50 ± SEM LNCaP. In outline:
as §1

Series [10] has as its system DU 145 cells. Briefly: SRB antiproliferative assay, DU 145 prostate cancer cells. To be noted: read-out: IC50 ± SEM DU 145. The series is classed as cell-based, human. In outline: as §1
In series [11] the test system is WM-164 cells. Kind of series: SRB antiproliferative assay, WM-164 melanoma cells. The series is classed as cell-based, human. Conditions: read-out: IC50 ± SEM WM-164. Summed up: (§2)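 Melanoma lines (human A375, WM-164; mouse B16-F1) and human dermal fibroblasts were grown in DMEM with 5% FBS, 1% antibiotic/antimycotic and bovine insulin (5 μg/mL) at 37 °C, 5% CO2. Diastereomeric mixtures were applied over a wide concentration range for 48 h. Cells were then TCA-fixed (10%), washed, air-dried overnight and SRB-stained, with absorbance read at 560 nm. IC50 (50% growth inhibition versus untreated) was obtained by nonlinear regression.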

Series [12] relates to B16-F1 cells. Kind of series: SRB antiproliferative assay, B16-F1 melanoma cells. The class given is cell-based, mouse. Conditions: read-out: IC50 ± SEM B16-F1, 48 h, diastereomeric mixtures. Summed up: as §2
The test system of series [13] is Human dermal fibroblast cells. Kind of series: SRB assay, fibroblast control cells. To be noted: read-out: IC50 ± SEM Fibroblast, 48 h, control cell line for melanoma. The series is classed as cell-based. Summed up: as §2
The subject of series [14] is A375 cells. Kind of series: SRB antiproliferative assay, A375 melanoma cells. The series is classed as cell-based, human. To be noted: read-out: IC50 ± SEM A375. In outline:
as §2

Series [15] concerns the target T1, LPA3 (Homo sapiens, UniProt Q9UBY5).
T1 sequence (Q9UBY5 1-353): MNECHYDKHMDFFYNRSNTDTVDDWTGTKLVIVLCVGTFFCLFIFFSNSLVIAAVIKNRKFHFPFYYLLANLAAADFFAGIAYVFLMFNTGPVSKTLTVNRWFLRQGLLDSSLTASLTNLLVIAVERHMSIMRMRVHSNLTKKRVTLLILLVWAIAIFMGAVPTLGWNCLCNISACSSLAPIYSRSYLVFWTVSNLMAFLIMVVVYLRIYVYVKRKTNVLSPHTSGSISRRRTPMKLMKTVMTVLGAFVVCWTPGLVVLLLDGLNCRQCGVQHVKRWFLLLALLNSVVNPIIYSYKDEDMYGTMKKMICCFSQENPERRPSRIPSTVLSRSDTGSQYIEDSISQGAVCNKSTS
Briefly: FLIPR intracellular calcium mobilization assay, LPA3-transfected Chem-1 cells. The series is classed as cell-based. To be noted: top concentration 10 μM; 15% activation of oleoyl-LPA Emax = agonist. On the technique in general: Calcium assays in cells follow changes in intracellular calcium, usually with a dye or a luminescent sensor.

In series [16] the target is LPA5 (Homo sapiens, UniProt Q9H1C0). Kind of series: FLIPR intracellular calcium mobilization assay, LPA5-transfected Chem-1 cells. The series is classed as cell-based. Conditions: top concentration 10 μM; 15% activation of oleoyl-LPA Emax = agonist.
Series [17] deals with LPA1 (Homo sapiens, UniProt Q92633). Kind of series: FLIPR intracellular calcium mobilization assay, LPA1-transfected Chem-1 cells. Conditions: top concentration 10 μM; 15% activation of oleoyl-LPA Emax = agonist. The class given is cell-based.
The subject of series [18] is PC-3 cells. Kind of series: SRB antiproliferative assay, PC-3 prostate cancer cells. Conditions: read-out: IC50 ± SEM PC-3; SRB, 96 h, Table 2. The series is classed as cell-based, human.
The mark [19] stands for this setting: Fibroblast, read-out: Aver. (average IC50 of three melanoma cells IC50s).
Setting [20] is: read-out: GI50 range, all nine types of cancer cells.
Setting [21] is: Homo sapiens, RH7777, read-out: Aver. (average IC50 of four prostate cells IC50s).
The mark [22] stands for this setting: Fibroblast, read-out: IC50 range over melanoma cell lines.
Where [23] appears, read: SRB, 48 h, diastereomeric mixtures.
Where [24] appears, read: read-out: Aver. (average IC50 of three melanoma cells IC50s), B16-F1, A375, WM-164.
[25] abbreviates: read-out: Aver. (average IC50 of four prostate cells IC50s), DU 145, PC-3, LNCaP, PPC-1.

LPA5, sequence (Q9H1C0 whole entry, species assumed): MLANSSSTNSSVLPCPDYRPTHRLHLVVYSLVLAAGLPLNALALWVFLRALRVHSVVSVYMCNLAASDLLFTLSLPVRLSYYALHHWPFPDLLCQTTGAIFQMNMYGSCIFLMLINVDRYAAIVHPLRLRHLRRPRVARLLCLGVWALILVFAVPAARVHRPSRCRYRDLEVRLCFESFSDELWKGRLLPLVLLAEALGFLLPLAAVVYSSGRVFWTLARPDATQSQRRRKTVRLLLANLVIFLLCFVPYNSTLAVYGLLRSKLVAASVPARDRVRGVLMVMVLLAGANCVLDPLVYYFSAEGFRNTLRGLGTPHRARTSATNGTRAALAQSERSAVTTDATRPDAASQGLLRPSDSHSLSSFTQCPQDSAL
LPA1, sequence (Q92633 whole entry, species assumed): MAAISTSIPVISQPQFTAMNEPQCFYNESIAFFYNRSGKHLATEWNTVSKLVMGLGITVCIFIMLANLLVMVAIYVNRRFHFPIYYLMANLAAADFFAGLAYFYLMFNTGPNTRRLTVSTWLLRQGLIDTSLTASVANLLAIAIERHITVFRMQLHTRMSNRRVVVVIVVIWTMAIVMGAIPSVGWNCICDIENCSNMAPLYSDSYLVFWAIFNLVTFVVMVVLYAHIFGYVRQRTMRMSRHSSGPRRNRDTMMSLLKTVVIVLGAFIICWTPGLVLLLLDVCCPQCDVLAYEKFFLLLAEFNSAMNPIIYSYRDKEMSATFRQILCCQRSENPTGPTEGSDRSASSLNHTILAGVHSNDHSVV

In the case of `CCCCCCCCCCCCCCCCCCNC(=O)[C@@H]1CSC(c2ccccc2)N1` (mixture of isomers) [Compound 1a, (2RS,4R)-2-Phenyl-thiazolidine-4-carboxylic acid octadecylamide], the IC50 (commonly the concentration that inhibits the measured activity by half) in [1] (setting [19]) stood at 11.6 µM; in series [3] (setting [21]) it was 6.9 µM. The 50% growth inhibitory concentration (GI50) – broadly, the concentration that inhibits growth by half – in series [2] (setting [20]) lay in the range of 0.12 to 10.9 µM.
On to `CCCCCCCCCCCCCCCCNC(=O)[C@@H]1CSC(c2ccc(NC(C)=O)cc2)N1` (mixture of isomers) [Compound 1b, (2RS,4R)-2-(4-Acetylamino-phenyl)-thiazolidine-4-carboxylic acid hexadecylamide], for which the “concentration at which accumulation of cells in sub-G1 phase became apparent” value in series [4] and in series [8] was 5 µM each time. Besides, the “body weight change during the experiment” value in series [5] (nude mice, treatment groups) was “no significant body weight loss”. The “inhibition of A375 colony formation” value in series [6] (2 μM) is “effectively inhibit”; in series [6] (100 μM), “completely inhibited”. The IC50 was 1.8 µM in [1] (setting [19]); 0.7 to 2.1 µM in series [1] (setting [22]); 0.4 ± 0.1 µM in series [7] (Homo sapiens, PPC-1, 96 h); 1 ± 0.1 µM in series [9] (Homo sapiens, LNCaP); 1.7 ± 0.1 µM in series [10] (Homo sapiens, DU-145, 96 h). The GI50 is 0.13 to 1.48 µM in [2] (read-out: GI50 melanoma), 0.17 to 0.27 µM in [2] (read-out: GI50 prostate cancer) and 0.12 to 10.9 µM in series [2] (setting [20]).
With `CCCCCCCCC/C=C/CCCCCCCNC(=O)[C@@H]1CSC(c2ccccc2)N1` (mixture of isomers) [Compound 3jc, (2RS,4R)-2-Phenyl-thiazolidine-4-carboxylic acid (E)-octadec-8-enylamide], the IC50 was 5.9 µM in series [1] (setting [19]) and 2.4 ± 0.2 µM in series [11] (Homo sapiens, WM164, 48 h).
Turning to `[NH2][Pt]([NH2])([Cl])[Cl]` [CDDP, cisplatin, reference compound], the IC50 in [12], in [11] (setting [23]), in series [13] and in [14] (setting [23]) was > 100 µM in each case. Besides, the “Antiproliferative activity on melanoma cell lines, in words” value in series [1] is on record as “resistant”.
Turning to `CCCCCCCCCCCCCCCCNC(=O)[C@@H]1CSC(c2ccc(NC(=O)CCl)cc2)N1` (stereo partly drawn) [Compound 15b, (2RS,4R)-2-[4-(2-Chloro-acetylamino)-phenyl]-thiazoli-dine-4-carboxylic acid hexadecylamide], the results for the IC50 in series [1] (setting [19]), in series [1] (setting [22]) and in series [3] (setting [21]) were 39.8 µM, 5.7 to 114 µM and 1 µM, respectively.
In [5] (60 mg/kg i.p. once daily, end of treatment, nude mice), `CN(C)/N=N/c1[nH]cnc1C(N)=O` [DTIC, dacarbazine] displayed a tumor growth inhibition of 42%. Further, the “body weight change during the experiment” value in series [5] (mouse, in vivo) is given as “no significant body weight loss”. Also, the “Antiproliferative activity on melanoma cell lines, in words” value in series [1] is “inactive”.
On to `Cc1noc(-c2ccc(CSCCC(=O)O)cc2)c1NC(=O)OC(C)c1ccccc1Cl` (stereo not shown) [Ki16425, reference compound], for which, in [15], the “agonist activity on LPA3, in words” value is “did not show agonist effect”. In [16], the “agonist activity on LPA5, in words” value is recorded as “did not show agonist effect”. Moreover, the “agonist activity on LPA1, in words” value in series [17] is on record as “did not show agonist effect”.
Turning to `CNC(=O)c1cc(Oc2ccc(NC(=O)Nc3ccc(Cl)c(C(F)(F)F)c3)cc2)ccn1` [Sorafenib, reference compound], the IC50 in [14] (Homo sapiens, A-375, 48 h) worked out at 5.4 ± 0.5 µM.
On to “(2RS,4R)-2-(4-Acetylamino-phenyl)-thiazolidine-4-carboxylic acid (1-methyl-octadecyl)-amide [Compound 3ia]”, for which the IC50 is 18.9 ± 1.3 µM in series [12]; 16.7 µM in series [1] (setting [24]); 0.8 ± 0.1 µM in [7] (SRB, 96 h, Table 2); 10.7 ± 0.9 µM in series [11] (setting [23]); > 100 µM in series [13]; 3.7 ± 0.2 µM in series [18]. In addition, the IC50 in series [9] (SRB, Table 2) came out at 1.8 ± 0.1 µM; in series [10] (SRB, 96 h, Table 2), 3.9 ± 0.4 µM; in series [3] (setting [25]), 2.6 µM; in series [14] (setting [23]) it was 20.6 ± 2.1 µM. In addition, in series [1] (from average IC50), the “fold decrease in potency compared with 1b, melanoma cells” value was found to be 9.3 fold. The “fold decrease in potency compared with 1b, prostate cancer cells” value in [3] (from average IC50) is 2.4 fold. Besides, the “Ratio = (IC50 of RH7777 cell)/(average IC50 of prostate cell lines)” value in series [3] turned out to be 3.6.
As for “(2RS,4R)-2-(4-Acetylamino-phenyl)-thiazolidine-4-carboxylic acid-(9H-fluoren-2-yl)-amide [Compound 3id]”, the half-inhibitory concentration (IC50) was determined as 3.9 ± 0.3 µM in [12]; 2.6 µM in [1] (setting [24]); 1.6 ± 0.1 µM in [7] (SRB, 96 h, Table 2); 1.7 ± 0.1 µM in series [11] (setting [23]); 28.9 ± 1 µM in series [13]; 2.1 ± 0.1 µM in series [18]. Further, the half-maximal inhibitory concentration (IC50) amounted to 3.5 ± 0.7 µM in [9] (SRB, Table 2); 1.9 ± 0.3 µM in series [10] (SRB, 96 h, Table 2); 2.3 µM in series [3] (setting [25]); 2.1 ± 0.1 µM in [14] (setting [23]). The “Ratio = (IC50 of fibroblast cell)/(the average IC50 of melanoma cell lines)” value in series [1] was found to be 11.3. Besides, the “Ratio = (IC50 of RH7777 cell)/(average IC50 of prostate cell lines)” value in series [3] was 2.4.
“(2RS,4R)-3-Acetyl-2-(4-acetylamino-phenyl)-thiazolidine-4-carboxylic acid hexadecylamide [Compound 4]”: the IC50 in series [12] was 15 ± 0.8 µM; in series [1] (setting [24]), 16 µM; in [7] (SRB, 96 h, Table 2), 6.8 ± 0.8 µM; in [11] (setting [23]), 20.4 ± 0.8 µM; in series [13], 57.7 ± 1.3 µM; in series [18], 9 ± 1.3 µM. Besides, the IC50 in [9] (SRB, Table 2) turned out to be 10.6 ± 0.6 µM; in series [10] (SRB, 96 h, Table 2), 14.9 ± 2.2 µM; in series [3] (setting [25]) it was 10.3 µM; in series [14] (setting [23]) it was 12.6 ± 0.5 µM. Besides, in series [1], the “Ratio = (IC50 of fibroblast cell)/(the average IC50 of melanoma cell lines)” value worked out at 3.6. The “Ratio = (IC50 of RH7777 cell)/(average IC50 of prostate cell lines)” value in series [3] is reported as 1.3.
